SMILES strings stand for the structures.

Experimental findings from ChEMBL document CHEMBL2429846, “Inhibition of monoamine oxidase by 3,4-dihydro-2(1H)-quinolinone derivatives” (Bioorg Med Chem Lett, 2013) are described below.

Data set [1] deals with T1, Amine oxidase [flavin-containing] B (Homo sapiens, UniProt P27338).
T1 sequence (P27338 whole entry): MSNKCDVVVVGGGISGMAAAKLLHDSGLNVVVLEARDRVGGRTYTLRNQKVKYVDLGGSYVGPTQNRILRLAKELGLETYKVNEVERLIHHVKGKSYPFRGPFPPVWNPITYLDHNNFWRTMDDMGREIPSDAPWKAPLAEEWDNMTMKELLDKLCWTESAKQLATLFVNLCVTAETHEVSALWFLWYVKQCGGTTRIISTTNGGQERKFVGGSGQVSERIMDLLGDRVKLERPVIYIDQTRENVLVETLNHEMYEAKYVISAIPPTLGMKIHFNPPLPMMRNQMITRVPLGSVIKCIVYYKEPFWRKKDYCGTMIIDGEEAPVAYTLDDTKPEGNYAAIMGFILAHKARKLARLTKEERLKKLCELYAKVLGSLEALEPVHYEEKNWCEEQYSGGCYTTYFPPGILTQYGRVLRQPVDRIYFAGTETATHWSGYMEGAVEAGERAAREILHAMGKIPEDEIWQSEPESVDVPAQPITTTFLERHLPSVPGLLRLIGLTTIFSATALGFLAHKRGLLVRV
The experiment in a line: Inhibition of recombinant human MAO-B assessed as inhibition of kynuramine conversion to fluorescent metabolite 4-hydroxyquinoline after 20 mins by fluorescence spectrophotometry. The gist of the method: (§1)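 IC50 values were read from sigmoidal concentration–inhibition curves of enzyme activity plotted against log inhibitor concentration.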

Data set [2] addresses T2, Amine oxidase [flavin-containing] A (Homo sapiens, UniProt P21397).
T2 sequence (P21397 whole entry): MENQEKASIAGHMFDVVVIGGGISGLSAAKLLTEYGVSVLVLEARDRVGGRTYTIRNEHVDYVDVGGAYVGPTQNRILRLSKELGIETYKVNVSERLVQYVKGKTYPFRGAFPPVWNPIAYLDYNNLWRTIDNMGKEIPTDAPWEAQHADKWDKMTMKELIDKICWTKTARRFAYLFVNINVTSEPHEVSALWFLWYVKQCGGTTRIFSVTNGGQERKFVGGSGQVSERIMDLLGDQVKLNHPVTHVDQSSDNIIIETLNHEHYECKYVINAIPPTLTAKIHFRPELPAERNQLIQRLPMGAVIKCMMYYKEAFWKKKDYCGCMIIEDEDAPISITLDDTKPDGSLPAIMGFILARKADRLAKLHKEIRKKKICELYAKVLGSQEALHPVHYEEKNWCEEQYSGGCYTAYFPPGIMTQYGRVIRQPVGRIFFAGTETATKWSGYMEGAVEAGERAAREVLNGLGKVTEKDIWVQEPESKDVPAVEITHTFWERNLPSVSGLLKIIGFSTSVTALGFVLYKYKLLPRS
Kind of data set: Inhibition of recombinant human MAO-A assessed as inhibition of kynuramine conversion to fluorescent metabolite 4-hydroxyquinoline after 20 mins by fluorescence spectrophotometry. The gist of the method:
as §1

Data set [3] is filed under the species Homo sapiens. Kind of data set: Selectivity index, ratio of IC50 for recombinant human MAO-A to IC50 for recombinant human MAO-B. An outline of the steps: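 The index was calculated as IC50(MAO-A)/IC50(MAO-B), giving selectivity for the MAO-B isoform.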
Data set [4] addresses T1, Amine oxidase [flavin-containing] B. The experiment in a line: Inhibition of recombinant human MAO-B assessed as inhibition of kynuramine conversion to fluorescent metabolite 4-hydroxyquinoline at 100 uM after 20 mins by fluorescence spectrophotometry.
Data set [5] deals with T2, Amine oxidase [flavin-containing] A. The experiment in a line: Inhibition of recombinant human MAO-A assessed as inhibition of kynuramine conversion to fluorescent metabolite 4-hydroxyquinoline at 100 uM after 20 mins by fluorescence spectrophotometry.
Data set [6] has as its target T1, Amine oxidase [flavin-containing] B. The experiment in a line: Reversible inhibition of recombinant human MAO-B using kynuramine as substrate assessed as residual activity at 100 times IC50 preincubated for 30 mins followed by 100 fold dilution measured after 20 mins by fluorescence spectrophotometry relative to control.

As a reminder, the IC50 is the concentration needed to halve the response being measured. As to `O=C1CCc2ccc(OCc3ccccc3)cc2N1`, the IC50 in data set [1] stood at 0.038 µM; in data set [2] it was 90.4 µM. The Ratio IC50 in data set [3] turned out to be 2380.

Regarding `O=C1CCc2ccc(O)cc2N1`, the half-inhibitory concentration (IC50) in data set [2] was 183 µM. Further, in data set [4], the “inhibition (INH)” value is “Not Active”.

As to `O=C1CCc2cc(OCCc3ccccc3)ccc2N1`, the 50% inhibitory concentration (IC50) was 2.33 µM in data set [1] and 22.5 µM in data set [2]. The Ratio IC50 in data set [3] came out at 10.

Take `O=C1CCc2cc(OCCCc3ccccc3)ccc2N1`: the IC50 in data set [1] was determined as 0.284 µM; in data set [2] it was 19.7 µM. Further, in data set [3], the Ratio IC50 is 69.

In the case of `O=C1CCc2cc(OCc3ccccc3)ccc2N1`, the IC50 in data set [1] is 4.01 µM; in data set [2], 25.3 µM. Besides, the Ratio IC50 in data set [3] came to 6.

On to `O=C1CCc2ccc(OCCc3ccccc3)cc2N1`, for which the concentration for half-maximal inhibition (IC50) stood at 0.191 µM in data set [1] and 53.7 µM in data set [2]. Moreover, the Ratio IC50 in data set [3] worked out at 281.

For `O=C1CCc2cc(O)ccc2N1`, the concentration for half-maximal inhibition (IC50) in data set [1] came to 201 µM; in data set [2], 161 µM. Besides, in data set [3], the Ratio IC50 is 0.8.

Consider `O=C1CCc2cc(OCc3cccc(Cl)c3)ccc2N1`, for which the IC50 in data set [1] worked out at 0.62 µM; in data set [2] it was 50.6 µM. For the same compound, the Ratio IC50 in data set [3] was 82.

For `O=C1CCc2cc(OCc3cccc(Br)c3)ccc2N1`, the IC50 is 0.086 µM in data set [1] and 12.4 µM in data set [2]. Also, in data set [3], the Ratio IC50 is 144.

On to `O=C1CCc2ccc(OCc3cccc(Cl)c3)cc2N1`, for which the “inhibition (INH)” value in data set [5] is “Not Active”.

For the compound `O=C1CCc2ccc(OCc3cccc(Br)c3)cc2N1`, the concentration for half-maximal inhibition (IC50) in data set [2] was 7.98 µM. Moreover, in data set [6], the Activity amounted to 36%.

Regarding `O=C1CCc2ccc(OCCCc3ccccc3)cc2N1`, the half-maximal inhibitory concentration (IC50) came out at 0.13 µM in data set [1] and 22.5 µM in data set [2]. The Ratio IC50 in data set [3] turned out to be 173.
